For experiment [1], the system named is Rattus norvegicus. Briefly: Antiinflammatory activity in Sprague-Dawley rat assessed as inhibition carrageenan-induced paw edema at 30 mg/kg, ip pretreated for 15 mins followed by carrageenan challenge measured at 4 hrs post carrageenan challenge. It counts as functional. The procedure, abridged: (§1)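 Male Sprague-Dawley rats received peptide IP (30, 10 or 3 mg/kg), or indomethacin IP at 5 mg/kg, 15 min before subplantar carrageenan. Paw volume was followed over time against a vehicle group.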
For orientation: Carrageenan injected into the paw causes an acute inflammation.

In the next experiment the test system is Plasma. Put plainly: Anti-coagulating activity in factor 8-deficient human plasma assessed as increase in coagulation time at 10 uM by aPTT assay. It is filed as functional. The procedure, abridged:
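Clotting time measured on a coagulation analyzer using actin FS, 0.025 M CaCl2, FVIII-deficient human plasma and Owren's Veronal Buffer pH 7.35, run per the manufacturer's instructions. Peptide tested from zero (vehicle) up to 10 μM. Each point is the mean ± SD of triplicates.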

For experiment [2], the system named is Rattus norvegicus. Briefly: Antiinflammatory activity in Sprague-Dawley rat carrageenan-induced paw edema model assessed as inhibition of paw edema AUC (0 to 2 hrs) at 10 to 30 mg/kg, ip pretreated for 15 mins followed by carrageenan challenge. It counts as functional, organism-based. The method, boiled down:
as §1

The next experiment concerns the target Plasma kallikrein (Mus musculus, UniProt P26262).
A further experiment has as its target (UniProt A0A8D1M4K5). Put plainly: Inhibition of pig plasma kallikrein using fluorogenic H-Pro-Phe-Arg-AMC peptide as substrate preincubated for 15 mins followed by substrate addition measured by fluorescence-based assay. Details: species or system Sus scrofa. As to conditions: read-out: Ki(app).

pKi: −log10 of the molar value. Active and inactive are the calls of the source. No cut-off for these calls is given here.

One may read the inhibition in vivo as the percentage by which the read-out fell short of the control. One may read the pKi as the Ki on a negative log10 scale, so that one unit is a factor of ten.

Sequence of Plasma kallikrein (P26262 20-390 limits assumed): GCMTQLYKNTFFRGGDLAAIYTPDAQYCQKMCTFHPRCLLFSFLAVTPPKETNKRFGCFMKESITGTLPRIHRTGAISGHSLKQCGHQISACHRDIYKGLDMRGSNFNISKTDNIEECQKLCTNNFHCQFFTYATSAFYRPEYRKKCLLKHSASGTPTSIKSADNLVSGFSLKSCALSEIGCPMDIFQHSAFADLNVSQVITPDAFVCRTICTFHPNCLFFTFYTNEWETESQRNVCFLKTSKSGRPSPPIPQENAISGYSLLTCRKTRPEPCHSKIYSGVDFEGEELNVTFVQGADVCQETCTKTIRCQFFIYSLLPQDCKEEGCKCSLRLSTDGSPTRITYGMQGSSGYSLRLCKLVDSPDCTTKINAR
Sequence of Plasma kallikrein (P26262 391-638 limits assumed): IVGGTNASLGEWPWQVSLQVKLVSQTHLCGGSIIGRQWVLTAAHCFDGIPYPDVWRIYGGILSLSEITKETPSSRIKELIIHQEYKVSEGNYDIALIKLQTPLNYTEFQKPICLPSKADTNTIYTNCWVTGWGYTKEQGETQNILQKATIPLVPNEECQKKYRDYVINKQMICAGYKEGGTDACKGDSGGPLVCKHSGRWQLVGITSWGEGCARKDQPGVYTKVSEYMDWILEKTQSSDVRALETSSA

For `CC(=O)N[C@H]1CSCc2cc3cc(c2)CSC[C@H](C(=O)N[C@@H](C)C(=O)N(C)CC(=O)N(C)CC(=O)N(C)CC(=O)N[C@H](CCCNC(=N)N)C(=O)N[C@H](CCCNC(=N)N)C(=O)O)NC(=O)[C@H](CC(C)C)NC(=O)[C@@H]2CCCN2C(=O)[C@H](C)NC(=O)[C@H](CC(=O)O)NC(=O)[C@H](Cc2c[nH]c4ccccc24)NC(=O)[C@@H]2CCCN2C(=O)[C@H](CSC3)NC(=O)[C@H](Cc2c[nH]c3ccccc23)NC(=O)[C@@H]2CCCN2C(=O)[C@H](CC(N)=O)NC(=O)[C@H](Cc2c[nH]c3ccccc23)NC(=O)[C@H]([C@@H](C)O)NC(=O)[C@H](CC(N)=O)NC1=O`, in the experiment with Rattus norvegicus [1], the inhibition in vivo at 30 mg/kg was determined as 60%. Besides, in the experiment on Plasma, the Activity was less than 5%. The inhibition result with Rattus norvegicus [2] is “Active”.
On to `CC[C@H](C)[C@@H]1NC(=O)[C@H](CC(=O)O)NC(=O)[C@@H]2CCCN2C(=O)[C@H](Cc2ccc(O)cc2)NC(=O)[C@H](Cc2ccc(O)cc2)NC(=O)[C@H](C(C)C)NC(=O)[C@@H]2CSCc3cc(cc(c3)CSC[C@@H](C(=O)N[C@@H](C)C(=O)N(C)CC(=O)N(C)CC(=O)N(C)CC(=O)N[C@H](CCCNC(=N)N)C(=O)N[C@H](CCCNC(=N)N)C(=O)O)NC1=O)CSC[C@H](NC(C)=O)C(=O)N[C@@H](CO)C(=O)N[C@@H](Cc1ccccc1)C(=O)N1CCC1C(=O)N[C@@H](Cc1ccc(O)cc1)C(=O)N[C@@H](CCCCNC(=N)N)C(=O)N2` (stereo not given in full), for which the values for the pKi at Plasma kallikrein and at (UniProt A0A8D1M4K5) were 7.35 and 6.52, respectively.

Source of the values: ChEMBL document CHEMBL4033799, “Stable and Long-Lasting, Novel Bicyclic Peptide Plasma Kallikrein Inhibitors for the Treatment of Diabetic Macular Edema” (J Med Chem, 2018).
